# Measured values reported in ChEMBL document CHEMBL1127451, “Benzoselenazolinone derivatives designed to be glutathione peroxidase mimetics feature inhibition of cyclooxygenase/5-lipoxygenase pathways and anti-inflammatory activity” (1994).
# Columns and labels:
# Format in all cases: functional
# Rattus norvegicus [1] = experiment: Tested for acute anti-inflammatory activity of the antirat serum-induced edema in rats at dose of 0.1 mg/kg at time interval- 2 hr
# Outline: (§1)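 Oral dosing of fasted Wistar rats (200–240 g, six per group) with drug in 0.5 mL 2% gelatin; 1 h later 0.1 mL rabbit antirat serum given by subplantar injection into hind paw.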
# Rattus norvegicus [2] = experiment: Tested for acute anti-inflammatory activity of carrageenan-induced foot edema in rats at dose of 0.1 mg/kg at time interval- 0.5 hr
# Outline: (§2)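 Fasted male-unspecified Wistar rats (200–240 g), groups of six, dosed orally with drug in 0.5 mL 2% gelatin; 1 h later 0.1 mL carrageenan (2% in […]) injected subplantar into hind paw. Paw volume by water plethysmometer at 0, 0.5, 1, 2, 3, 4 h; mean swelling versus vehicle-treated group expressed as percent inhibition.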
# Rattus norvegicus [3] = experiment: Tested for acute anti-inflammatory activity of carrageenan-induced foot edema in rats at dose of 0.1 mg/kg at time interval- 1 hr; outline: as §2
# Rattus norvegicus [4] = experiment: Tested for acute anti-inflammatory activity of carrageenan-induced foot edema in rats at dose of 0.1 mg/kg at time interval- 2 hr; outline: as §2
# Rattus norvegicus [5] = experiment: Tested for acute anti-inflammatory activity of carrageenan-induced foot edema in rats at dose of 0.1 mg/kg at time interval- 3h; outline: as §2
# Rattus norvegicus [6] = experiment: Tested for acute anti-inflammatory activity of carrageenan-induced foot edema in rats at dose of 0.1 mg/kg at time interval- 4 hr; outline: as §2
# Rattus norvegicus [7] = experiment: Tested for acute anti-inflammatory activity of carrageenan-induced foot edema in rats at dose of 10 mg/kg at time interval- 0.5 hr; outline: as §2
# Rattus norvegicus [8] = experiment: Tested for acute anti-inflammatory activity of carrageenan-induced foot edema in rats at dose of 10 mg/kg at time interval- 1 hr; outline: as §2
# Rattus norvegicus [9] = experiment: Tested for acute anti-inflammatory activity of carrageenan-induced foot edema in rats at dose of 10 mg/kg at time interval- 2 hr; outline: as §2
# Rattus norvegicus [10] = experiment: Tested for acute anti-inflammatory activity of carrageenan-induced foot edema in rats at dose of 10 mg/kg at time interval- 3h; outline: as §2
# Rattus norvegicus [11] = experiment: Tested for acute anti-inflammatory activity of carrageenan-induced foot edema in rats at dose of 10 mg/kg at time interval- 4 hr; outline: as §2
# Rattus norvegicus [12] = experiment: Tested for acute anti-inflammatory activity of carrageenan-induced foot edema in rats at dose of 1 mg/kg at time interval- 0.5 hr; outline: as §2
# Rattus norvegicus [13] = experiment: Tested for acute anti-inflammatory activity of carrageenan-induced foot edema in rats at dose of 1 mg/kg at time interval- 1 hr; outline: as §2
# Rattus norvegicus [14] = experiment: Tested for acute anti-inflammatory activity of carrageenan-induced foot edema in rats at dose of 1 mg/kg at time interval- 2 hr; outline: as §2
# Rattus norvegicus [15] = experiment: Tested for acute anti-inflammatory activity of carrageenan-induced foot edema in rats at dose of 1 mg/kg at time interval- 3h; outline: as §2
# Rattus norvegicus [16] = experiment: Tested for acute anti-inflammatory activity of carrageenan-induced foot edema in rats at dose of 1 mg/kg at time interval- 4 hr; outline: as §2
# Rattus norvegicus [17] = experiment: Tested for acute anti-inflammatory activity of the antirat serum-induced edema at dose of 1 mg/kg at time interval- 3h; outline: as §1
# Rattus norvegicus [18] = experiment: Tested for acute anti-inflammatory activity of the antirat serum-induced edema in rats at dose of 0.1 mg/kg at time interval- 0.5 hr; outline: as §1
# Rattus norvegicus [19] = experiment: Tested for acute anti-inflammatory activity of the antirat serum-induced edema in rats at dose of 0.1 mg/kg at time interval- 3h; outline: as §1
# Rattus norvegicus [20] = experiment: Tested for acute anti-inflammatory activity of the antirat serum-induced edema in rats at dose of 0.1 mg/kg at time interval- 4 hr; outline: as §1
# Rattus norvegicus [21] = experiment: Tested for acute anti-inflammatory activity of the antirat serum-induced edema in rats at dose of 10 mg/kg at time interval- 0.5 hr; outline: as §1
# Rattus norvegicus [22] = experiment: Tested for acute anti-inflammatory activity of the antirat serum-induced edema in rats at dose of 10 mg/kg at time interval- 1 hr; outline: as §1
# Rattus norvegicus [23] = experiment: Tested for acute anti-inflammatory activity of the antirat serum-induced edema in rats at dose of 10 mg/kg at time interval- 3h; outline: as §1
# Rattus norvegicus [24] = experiment: Tested for acute anti-inflammatory activity of the antirat serum-induced edema in rats at dose of 10 mg/kg at time interval- 4 hr; outline: as §1
# Rattus norvegicus [25] = experiment: Tested for acute anti-inflammatory activity of the antirat serum-induced edema in rats at dose of 1 mg/kg at time interval- 0.5 hr; outline: as §1
# Rattus norvegicus [26] = experiment: Tested for acute anti-inflammatory activity of the antirat serum-induced edema in rats at dose of 1 mg/kg at time interval- 1 hr; outline: as §1
# Rattus norvegicus [27] = experiment: Tested for acute anti-inflammatory activity of the antirat serum-induced edema in rats at dose of 1 mg/kg at time interval- 2 hr; outline: as §1
# Rattus norvegicus [28] = experiment: Tested for acute anti-inflammatory activity of the antirat serum-induced edema in rats at dose of 1 mg/kg at time interval- 4 hr; outline: as §1
# Rattus norvegicus [29] = experiment: Tested for acute anti-inflammatory activity of the antirat serum-induced edema in rats at dose of 0.1 mg/kg at time interval- 1 hr; outline: as §1
# Rattus norvegicus [30] = experiment: Tested for acute anti-inflammatory activity of the antirat serum-induced edema in rats at dose of 10 mg/kg at time interval- 2 hr; outline: as §1
smiles,measurement,setting,value
COc1ccc2c(c1)c(CC(=O)O)c(C)n2C(=O)c1ccc(Cl)cc1 [INDOMETHACIN],inhibition in vivo at 0.1 mg/kg,Rattus norvegicus [1],4.4%
same,inhibition in vivo at 0.1 mg/kg,Rattus norvegicus [2],-124%
same,inhibition in vivo at 0.1 mg/kg,Rattus norvegicus [3],11.3%
same,inhibition in vivo at 0.1 mg/kg,Rattus norvegicus [4],1.7%
same,inhibition in vivo at 0.1 mg/kg,Rattus norvegicus [5],4%
same,inhibition in vivo at 0.1 mg/kg,Rattus norvegicus [6],-1.7%
same,inhibition in vivo at 10 mg/kg,Rattus norvegicus [7],-57.1%
same,inhibition in vivo at 10 mg/kg,Rattus norvegicus [8],26.2%
same,inhibition in vivo at 10 mg/kg,Rattus norvegicus [9],55.5%
same,inhibition in vivo at 10 mg/kg,Rattus norvegicus [10],68.7%
same,inhibition in vivo at 10 mg/kg,Rattus norvegicus [11],65.2%
same,inhibition in vivo at 1 mg/kg,Rattus norvegicus [12],-22.2%
same,inhibition in vivo at 1 mg/kg,Rattus norvegicus [13],41.8%
same,inhibition in vivo at 1 mg/kg,Rattus norvegicus [14],40.2%
same,inhibition in vivo at 1 mg/kg,Rattus norvegicus [15],40%
same,inhibition in vivo at 1 mg/kg,Rattus norvegicus [16],29.5%
same,inhibition in vivo at 1 mg/kg,Rattus norvegicus [17],1.6%
same,inhibition in vivo at 0.1 mg/kg,Rattus norvegicus [18],-28.3%
same,inhibition in vivo at 0.1 mg/kg,Rattus norvegicus [19],4.4%
same,inhibition in vivo at 0.1 mg/kg,Rattus norvegicus [20],16.9%
same,inhibition in vivo at 10 mg/kg,Rattus norvegicus [21],-21.2%
same,inhibition in vivo at 10 mg/kg,Rattus norvegicus [22],-1.5%
same,inhibition in vivo at 10 mg/kg,Rattus norvegicus [23],25.5%
same,inhibition in vivo at 10 mg/kg,Rattus norvegicus [24],24.5%
same,inhibition in vivo at 1 mg/kg,Rattus norvegicus [25],-8.1%
same,inhibition in vivo at 1 mg/kg,Rattus norvegicus [26],-3%
same,inhibition in vivo at 1 mg/kg,Rattus norvegicus [27],10%
same,inhibition in vivo at 1 mg/kg,Rattus norvegicus [28],7.5%
same,inhibition in vivo at 0.1 mg/kg,Rattus norvegicus [29],-7.9%
same,inhibition in vivo at 10 mg/kg,Rattus norvegicus [30],22.5%
